The values below come from ChEMBL document CHEMBL4477177, “Antituberculosis Activity of a Naturally Occurring Flavonoid, Isorhamnetin” (J Nat Prod, 2016).

In series [1] the target is Mitogen-activated protein kinase 3 (Homo sapiens) (UniProt P27361). In words: Binding affinity to human ERK1 expressed in Escherichia coli BL21 by fluorescence quenching based spectrofluorometric analysis. The essentials: (§1)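 C-terminally His6-tagged ERK1 or p38 MAPK expressed in E. coli and purified. Protein at 10 μM in 50 mM sodium phosphate, 100 mM NaCl, pH 8.0, titrated with ligand to 1:10 protein:ligand. Excitation 290 nm, emission 290–500 nm. Binding constant K derived from fluorescence quenching.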

Series [2] has as its target MAP kinase p38 (Homo sapiens) (UniProt O15264+Q15759+Q16539+P53778). In words: Binding affinity to human C-terminally His-tagged p38 expressed in Escherichia coli BL21 by fluorescence quenching based spectrofluorometric analysis. The essentials: as §1
Series [3] deals with Mycobacterium tuberculosis. As to the kind of experiment: Antitubercular activity against Mycobacterium tuberculosis H37Rv ATCC 27294 incubated for 7 days by resazurin assay. In kind it is functional. The conditions noted are these: H37Rv ATCC 27294, 168 h. For orientation: Resazurin is reduced to fluorescent resorufin, in cell work by metabolically active cells.
A short description of series [4]: Lipophilicity, logP of the compound. In kind it is physicochemical. The conditions noted are these: octanol/water.
A short description of series [5]: Cytotoxicity against human HaCaT cells assessed as cell survival rate at 16 uM after 24 hrs by MTT assay. The conditions noted are these: read-out: Survival. The class given is cell-based. In a few lines:
(§2)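 Cells treated for 24 h with test agent (0–400 μM) or rifampicin (0–16 μM), then MTT assay. Survival taken as A570 of treated cells over A570 of untreated cells, as a percentage. Average of triplicates from three independent experiments.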
In general terms: Tetrazolium dyes change colour on reduction, which living cells bring about.

A short description of series [6]: Cytotoxicity against mouse NIH/3T3 cells assessed as cell survival rate at 16 uM after 24 hrs by MTT assay. The conditions noted are these: read-out: Survival. The class given is cell-based, NIH3T3. In a few lines: as §2
Series [7] has as its system Mycobacterium tuberculosis. As to the kind of experiment: Antitubercular activity against Mycobacterium tuberculosis H37Rv P887 incubated for 1 to 9 days by inverted microscopic analysis. The class given is functional. In a few lines: (§3)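 Bacteria immobilised in 0.5% agarose within microfluidic channels of a 96-well chip. Compound (0–632 μM; rifampicin 0–19.4 μM) supplied in Middlebrook 7H9 with 10% OADC and allowed to diffuse in. Incubated at 37 °C; channel boundary imaged by inverted microscopy (40×) at 1, 3, 5, 7 and 9 days. MIC90 taken as lowest concentration giving 90% growth inhibition. Triplicate.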

In series [8] the test system is Mycobacterium tuberculosis. As to the kind of experiment: Antitubercular activity against XDR Mycobacterium tuberculosis X24 incubated for 1 to 9 days by inverted microscopic analysis. The class given is functional. In a few lines:
as §3

Series [9] can be described thus: Cytotoxicity against human MRC5 cells assessed as cell survival rate at 16 uM after 24 hrs by MTT assay. The class given is cell-based. Particulars: read-out: Survival. The essentials: as §2
The subject of series [10] is Mycobacterium tuberculosis. In words: Antitubercular activity against MDR Mycobacterium tuberculosis X23 incubated for 1 to 9 days by inverted microscopic analysis. The class given is functional.
For series [11], the system named is Mycobacterium tuberculosis. In words: Antitubercular activity against XDR Mycobacterium tuberculosis X59 incubated for 1 to 9 days by inverted microscopic analysis. The class given is functional. In a few lines:
as §3

Series [12] relates to Mycobacterium tuberculosis. In words: Antitubercular activity against MDR Mycobacterium tuberculosis M22 incubated for 1 to 9 days by inverted microscopic analysis. In kind it is functional. In a few lines:
as §3

Values after ≈ are worked out from the molar mass of the structure shown. Active and inactive are the calls of the source. The rule behind the calls is not given here. Some results are limits rather than exact numbers.

Chain of Mitogen-activated protein kinase 3 (Homo sapiens) (P27361 whole entry): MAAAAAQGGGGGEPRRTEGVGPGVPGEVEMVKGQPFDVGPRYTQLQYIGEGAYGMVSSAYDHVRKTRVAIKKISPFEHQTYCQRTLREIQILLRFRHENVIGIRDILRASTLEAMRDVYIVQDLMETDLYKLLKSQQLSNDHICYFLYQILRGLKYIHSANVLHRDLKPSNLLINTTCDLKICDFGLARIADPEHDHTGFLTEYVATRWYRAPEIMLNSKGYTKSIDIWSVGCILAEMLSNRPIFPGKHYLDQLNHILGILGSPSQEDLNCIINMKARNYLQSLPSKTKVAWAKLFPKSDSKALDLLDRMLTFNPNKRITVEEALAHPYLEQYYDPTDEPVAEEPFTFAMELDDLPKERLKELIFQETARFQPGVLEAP

Turning to `O=c1c(O)c(-c2ccc(O)c(O)c2)oc2cc(O)cc(O)c12` [QUERCETIN], the K in series [1] was found to be 5.62 ×10⁵ /M; in series [2], 9.87 ×10⁵ /M. In series [3], the MIC is greater than 827 µM. The same molecule gave a logP in series [4] of 1.63.

On to `CO[C@H]1/C=C/O[C@@]2(C)Oc3c(C)c(O)c4c(O)c(c(/C=N/N5CCN(C)CC5)c(O)c4c3C2=O)NC(=O)/C(C)=C\C=C\[C@H](C)[C@H](O)[C@@H](C)[C@@H](O)[C@@H](C)[C@H](OC(C)=O)[C@@H]1C` [RIFAMPIN], for which the viability at 24 h, 16 µM was found to be 55% in [5], 62% in series [6] and 53% in [9]. The MIC90 in series [7] was 0.61 µM (≈ 0.502 µg/mL). Further, the MIC90 entry in series [8], in series [10] and in [11] was “inactive” each time.

For `COc1ccc(-c2oc3cc(O)cc(O)c3c(=O)c2O)cc1O` [TAMARIXETIN], the K in series [1] stood at 6.31 ×10⁴ /M; in series [2], 4.64 ×10⁴ /M. The MIC90 was 632 µM (≈ 200 µg/mL) in series [7]; greater than 632 µM in [8]; 632 µM (≈ 200 µg/mL) in series [12]; 632 µM (≈ 200 µg/mL) in series [10]; greater than 632 µM in [11]. Further, in series [4], the log partition coefficient (logP) was found to be 1.86.

Usually MIC stands for the lowest concentration found to suppress growth. The term logP denotes the decadic logarithm of the partition coefficient of the neutral form, usually between octanol and water. Higher therefore signals higher lipophilicity. For orientation: MIC90 means an inhibitory concentration at the 90% level, which refers to growth in some studies and to a panel of isolates in others.
